Experimental data: paper PMC4618194 (Nature chemical biology, 2015)

How the values were obtained:
site IIIQo = conditions: cited from earlier work
[1] = Mitochondrial respiration; assay type: biochemical, rat
Method in brief: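 Seahorse XF24 with 0.5–6 μg rat muscle mitochondrial protein per well, in MAS buffer with 0.3% BSA. Substrate: 5 mM succinate + 4 μM rotenone. State 2 measured with and without compound, then 5 mM ADP (state 3), then 1 μg/ml oligomycin (state 4o). Each compound tested at least three times per substrate.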

HIF-1α = experiment: Hypoxia-induced HIF-1α accumulation; assay type: cell-based, human; conditions: HEK-293 cells, 3.5 h hypoxia; 2 μM
Method in brief: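 HEK-293 cells, 15,000/well, grown 48 h. Medium then swapped for medium pre-equilibrated overnight at 1% or atmospheric O2. Compounds, 100 μM CoCl2 or 2 μM myxothiazol were pre-equilibrated 1 h in that medium and added at the switch. 3.5 h at 1% O2. Cells rinsed in ice-cold PBS, lysed in Laemmli buffer, frozen −80°C. n = 3 biological replicates; one-way ANOVA.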

site IQ = conditions: without affecting energy metabolism; cited from earlier work
[2] = target: site IIIQo of mitochondrial complex III (Rattus norvegicus, UniProt P00159+P20788); experiment: Endpoint H2O2 production assays; assay type: biochemical; conditions: dose-response in two ΔΨm and six H2O2 endpoint assays
Method in brief: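 Freshly isolated rat skeletal-muscle mitochondria, H2O2 read by Amplex UltraRed/HRP fluorescence. Site conditions: IIIQo, 0.5 or 5 mM succinate + 4 μM rotenone + 2.5 μM antimycin A; IQ, 5 mM succinate; IIF, 0.1 mM succinate + rotenone, antimycin A, 2 μM myxothiazol. Other assays: IF/matrix DH, glycerol phosphate (mGPDH), and two ΔΨm assays. 30-min endpoints normalised to DMSO and inhibitor controls, as % change.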

[3] = cited from earlier work

In the case of CCCCCC[C@H]1C(=O)O[C@H](C)[C@H](NC(=O)c2cccc(NC=O)c2O)C(=O)O[C@@H](C)[C@@H]1OC(=O)CC(C)C [antimycin A], the “HIF-1α induction during hypoxia” value (site IIIQo) is listed as “increased” and the “ROS production during hypoxia” value (site IIIQo) is listed as “increased”.

In the case of CO/C(=C/C(N)=O)[C@H](C)[C@H](/C=C/c1csc(-c2csc([C@@H](C)/C=C/C=C/C(C)C)n2)n1)OC [myxothiazol], the “Effect on mitochondrial respiration” value ([1]; 0.08 μM (5x IC50 against site IIIQo), succinate and rotenone) is listed as “potent effect”, the “Effect on HIF-1α stabilization” value (HIF-1α) is listed as “prevented HIF-1α stabilization” and the “HIF-1α induction during hypoxia” value (site IIIQo) is listed as “blocked”. The “ROS production during hypoxia” value (site IIIQo) was “decreased”.

For O=[N+]([O-])c1ccc(Oc2ccc(S(=O)(=O)NC3CCCCC3)cc2)cc1 [CN-POBS], the “Electron leak to O2 at site IQ” value (site IQ) is given as “suppresses”.

In the case of C/C1=C\C[C@]2(C)C(=O)C(O)=C([C@H](C)CO)[C@H]2C/C=C(\C)[C@@H](O)CC/C(C)=C/CC1 [Terpestacin], the “Selectivity for site IIIQo superoxide production” value [2] is given as “not selective”, the “Effect on mitochondrial respiration / oxidative phosphorylation” value ([1]; 10 – 30 μM, succinate plus rotenone) is given as “evidence of uncoupling and inhibition of oxidative phosphorylation” and the “Site IIIQo ROS production and hypoxic signaling” value (site IIIQo; without altering basal respiration) is given as “inhibited”. For the same compound, the “Effect on mitochondrial polarization” value [3] was “depolarizes”.
